From ChEMBL document CHEMBL4014325
Calls of active or inactive are those of the source. The calls are words filed in the database; no cut-off is given here.

Experiments:
[1] = target: T1, Anoctamin-1 (Mus musculus) (UniProt Q8BHY3); assay: Inhibition of TMEM16A in CD1 mouse ileum assessed as reduction in intestinal smooth muscle contraction
T1 sequence (whole entry): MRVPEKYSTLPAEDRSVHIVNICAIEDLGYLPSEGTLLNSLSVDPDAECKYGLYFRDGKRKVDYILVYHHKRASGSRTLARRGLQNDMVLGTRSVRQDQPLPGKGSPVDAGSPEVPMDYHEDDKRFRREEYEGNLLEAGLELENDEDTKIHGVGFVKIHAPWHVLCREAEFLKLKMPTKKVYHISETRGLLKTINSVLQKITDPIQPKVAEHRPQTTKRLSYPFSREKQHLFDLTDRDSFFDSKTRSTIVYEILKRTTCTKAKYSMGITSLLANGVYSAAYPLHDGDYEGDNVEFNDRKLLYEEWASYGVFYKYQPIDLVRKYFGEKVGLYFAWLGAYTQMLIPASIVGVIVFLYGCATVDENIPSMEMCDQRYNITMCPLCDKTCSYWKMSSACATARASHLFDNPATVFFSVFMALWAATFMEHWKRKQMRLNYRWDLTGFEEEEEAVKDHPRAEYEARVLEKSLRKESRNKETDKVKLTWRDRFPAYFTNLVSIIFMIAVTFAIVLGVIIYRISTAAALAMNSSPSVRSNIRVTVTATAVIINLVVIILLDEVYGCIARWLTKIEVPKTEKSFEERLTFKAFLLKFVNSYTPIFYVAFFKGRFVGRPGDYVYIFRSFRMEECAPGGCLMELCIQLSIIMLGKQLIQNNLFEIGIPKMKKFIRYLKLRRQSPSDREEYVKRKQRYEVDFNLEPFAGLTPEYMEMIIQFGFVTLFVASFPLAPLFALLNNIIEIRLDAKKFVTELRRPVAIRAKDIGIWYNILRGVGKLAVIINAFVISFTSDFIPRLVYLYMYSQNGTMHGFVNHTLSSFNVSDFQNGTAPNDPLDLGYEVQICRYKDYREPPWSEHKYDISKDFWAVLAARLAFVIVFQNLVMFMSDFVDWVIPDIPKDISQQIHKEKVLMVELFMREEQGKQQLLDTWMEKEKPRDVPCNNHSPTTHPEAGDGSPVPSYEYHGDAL
Procedure, shortened: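 Ileal segments of ~2 cm from adult CD1 mice killed by avertin overdose (200 mg/kg), ends tied, mounted on a force transducer. […] Stabilised 60 min at 0.5 g resting tension with changes every 15 min. Compound added to the bath; spontaneous isometric contractions recorded; three separate experiments.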

[2] = target: T2, Anoctamin-1 (Homo sapiens) (UniProt Q5XXA6); conditions: 250 nM
T2 sequence (whole entry): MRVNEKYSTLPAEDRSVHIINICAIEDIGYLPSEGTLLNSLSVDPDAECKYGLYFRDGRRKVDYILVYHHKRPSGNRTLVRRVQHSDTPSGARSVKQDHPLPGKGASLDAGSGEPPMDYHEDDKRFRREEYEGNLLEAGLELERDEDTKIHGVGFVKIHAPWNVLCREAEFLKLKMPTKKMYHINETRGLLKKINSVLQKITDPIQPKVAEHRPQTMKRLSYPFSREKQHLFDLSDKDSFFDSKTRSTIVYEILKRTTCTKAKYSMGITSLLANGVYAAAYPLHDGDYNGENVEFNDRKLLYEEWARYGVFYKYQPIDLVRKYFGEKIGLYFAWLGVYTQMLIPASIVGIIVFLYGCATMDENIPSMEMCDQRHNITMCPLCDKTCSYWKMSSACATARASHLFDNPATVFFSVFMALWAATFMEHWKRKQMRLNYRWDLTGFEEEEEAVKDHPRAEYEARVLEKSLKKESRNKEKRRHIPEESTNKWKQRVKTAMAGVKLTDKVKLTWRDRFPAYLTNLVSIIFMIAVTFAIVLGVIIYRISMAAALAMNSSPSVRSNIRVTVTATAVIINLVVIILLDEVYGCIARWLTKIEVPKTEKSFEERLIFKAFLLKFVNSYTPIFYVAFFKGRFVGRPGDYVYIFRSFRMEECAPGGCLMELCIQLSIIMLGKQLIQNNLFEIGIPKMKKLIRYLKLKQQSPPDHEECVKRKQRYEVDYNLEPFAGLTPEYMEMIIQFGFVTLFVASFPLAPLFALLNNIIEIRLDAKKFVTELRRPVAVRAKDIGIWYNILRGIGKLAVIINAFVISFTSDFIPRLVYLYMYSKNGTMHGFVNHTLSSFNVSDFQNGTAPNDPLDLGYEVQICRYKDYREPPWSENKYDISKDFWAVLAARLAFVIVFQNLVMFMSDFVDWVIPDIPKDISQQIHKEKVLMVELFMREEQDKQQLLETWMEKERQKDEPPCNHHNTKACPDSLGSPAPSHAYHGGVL

[3] = Metabolic stability in rat liver microsomes assessed as compound remaining in presence of NADPH at 10 uM after 180 mins by LC/MS analysis; format: ADME, microsome; conditions: read-out: Stability
Procedure, shortened: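 10 μM compound shaken at 37 °C with rat liver microsomes (1 mg protein/mL) in 100 mM potassium phosphate buffer with 1 mM NADPH, sampled at 2–180 min. Quenched on ice with ice-cold ethyl acetate, centrifuged, supernatant dried and redissolved. Parent compound quantified by C₁₈ reverse-phase LC/MS (5–95% acetonitrile gradient); mean ± SEM, n=3.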

[4] = target: Cystic fibrosis transmembrane conductance regulator (Homo sapiens) (UniProt P13569); assay: Inhibition of human wild type CFTR expressed in FRT cells co-expressing halide sensitive YFP-H148Q assessed as reduction in forskolin induced cAMP activated chloride conductance by measuring decrease in iodide influx after 15 mins by fluorescence assay; format: cell-based
Procedure, shortened: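 FRT cells co-expressing YFP and wild-type CFTR, washed with PBS. Incubated 15 min with compound in PBS containing 20 μM forskolin. Plate reader baseline 2 s, then 12 s after rapid addition of I⁻-containing solution; initial I⁻ influx rate computed.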

[5] = target: T2, Anoctamin-1 (Homo sapiens); conditions: 250 nM; remark: listed apart in the source
[6] = Kinetic aqueous solubility of compound in PBS by titration method; format: physicochemical; conditions: buffer
Procedure, shortened: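 Increasing quantities of a 30 mM DMSO stock added to 2 mL aliquots of PBS. Kinetic solubility taken from the titration point.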

[7] = Stability of compound in DMSO; format: physicochemical
[8] = Stability of compound in aqueous solution at 100 uM after 1 day by ESI-LCMS analysis; format: physicochemical; conditions: read-out: Stability
Procedure, shortened: (§1)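 Duplicate samples of 100 μM compound in H₂O (20% DMSO) with 100 μM 5-chloro-3-phenyl-2,1-benzisoxazole as internal standard. Kept at 25 °C for 3 days and analysed daily by ESI-LCMS for the parent compound and the oxalamic acid degradation product.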

[9] = Stability of compound in aqueous solution at 100 uM after 2 days by ESI-LCMS analysis; format: physicochemical; conditions: read-out: Stability; procedure, shortened: as §1
[10] = target: T2, Anoctamin-1 (Homo sapiens); conditions: 1 uM
[11] = target: T2, Anoctamin-1 (Homo sapiens); conditions: 1 uM; remark: listed apart in the source
[12] = target: T2, Anoctamin-1 (Homo sapiens); conditions: 1 uM; remark: listed apart in the source
[13] = Cytotoxicity against human HT-29 cells assessed as cell survival at 5 uM after 8 hrs by alamar blue assay relative to control; format: cell-based; conditions: read-out: Survival
Procedure, shortened: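 Cells cultured overnight, then exposed to compound at 5 μM for 8 h. Viability read by Alamar Blue per kit instructions. Table reports n=3.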

Cystic fibrosis transmembrane conductance regulator (Homo sapiens), sequence (P13569 whole entry, looked up): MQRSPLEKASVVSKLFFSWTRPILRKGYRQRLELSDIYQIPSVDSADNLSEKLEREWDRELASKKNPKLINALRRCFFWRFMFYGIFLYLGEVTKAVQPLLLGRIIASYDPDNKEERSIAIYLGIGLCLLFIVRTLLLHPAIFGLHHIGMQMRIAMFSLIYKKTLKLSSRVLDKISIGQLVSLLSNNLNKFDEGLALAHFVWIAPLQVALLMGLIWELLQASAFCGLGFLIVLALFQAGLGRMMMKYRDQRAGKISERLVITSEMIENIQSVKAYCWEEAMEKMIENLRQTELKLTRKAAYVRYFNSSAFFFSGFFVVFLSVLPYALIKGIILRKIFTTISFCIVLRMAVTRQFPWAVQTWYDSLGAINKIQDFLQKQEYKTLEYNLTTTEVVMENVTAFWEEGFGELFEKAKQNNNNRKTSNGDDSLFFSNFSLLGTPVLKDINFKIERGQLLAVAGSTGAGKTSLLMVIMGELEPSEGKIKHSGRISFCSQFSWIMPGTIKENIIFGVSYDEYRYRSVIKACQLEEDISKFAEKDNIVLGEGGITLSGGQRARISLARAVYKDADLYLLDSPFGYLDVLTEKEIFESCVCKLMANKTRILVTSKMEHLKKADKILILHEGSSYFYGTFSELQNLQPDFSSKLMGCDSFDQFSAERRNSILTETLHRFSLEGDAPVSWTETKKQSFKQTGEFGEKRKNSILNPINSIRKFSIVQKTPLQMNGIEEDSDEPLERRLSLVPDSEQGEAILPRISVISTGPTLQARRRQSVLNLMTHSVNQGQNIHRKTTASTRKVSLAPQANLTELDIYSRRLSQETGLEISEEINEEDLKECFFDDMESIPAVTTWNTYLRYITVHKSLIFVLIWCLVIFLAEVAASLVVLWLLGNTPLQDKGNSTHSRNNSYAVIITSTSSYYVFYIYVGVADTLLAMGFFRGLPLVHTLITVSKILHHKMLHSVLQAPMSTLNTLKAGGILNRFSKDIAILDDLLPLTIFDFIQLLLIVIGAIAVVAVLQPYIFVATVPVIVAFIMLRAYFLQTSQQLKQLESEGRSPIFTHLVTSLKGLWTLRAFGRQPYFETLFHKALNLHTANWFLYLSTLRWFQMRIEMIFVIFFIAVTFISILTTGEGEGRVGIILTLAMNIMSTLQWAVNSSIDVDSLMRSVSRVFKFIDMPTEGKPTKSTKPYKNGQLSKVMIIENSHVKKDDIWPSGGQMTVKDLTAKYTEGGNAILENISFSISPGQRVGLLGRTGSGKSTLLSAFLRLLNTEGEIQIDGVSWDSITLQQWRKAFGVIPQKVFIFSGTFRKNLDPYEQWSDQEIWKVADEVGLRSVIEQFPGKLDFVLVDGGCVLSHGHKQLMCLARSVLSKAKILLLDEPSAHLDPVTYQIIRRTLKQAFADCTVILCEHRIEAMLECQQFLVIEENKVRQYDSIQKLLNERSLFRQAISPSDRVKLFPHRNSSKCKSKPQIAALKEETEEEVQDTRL

Cc1ccccc1NC(=O)c1c(NC(=O)C(F)(F)Br)sc2c1CCCCC2
inhibition [1]: Dose-dependent effect
inhibition [2]: inactive
remaining at 3 h, 10 µM [3]: 30%
inhibition [4]: inactive
inhibition [5]: Active
Kinetic_solubility [6]: 0.04 mg/mL
Stability [7]: > 6 months
remaining at 24 h, 100 µM [8]: 72%
remaining at 48 h, 100 µM [9]: 30%
inhibition [10]: Active
inhibition [11]: Active
inhibition [12]: Active
viability at 8 h, 5 µM [13]: 97%
